The values that follow come from PubChem BioAssay.

Test [1] in a line: Her2 expression decrease, cell viability multiplex – SKBR3 breast tumor cells, AlphaScreen, ATP viability, primary screen (AID 461).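 On Her2 level: lower value means less Her2 protein in the cells.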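 On viability: percent of carrier control wells set as 100% viability.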 The following applies: SKBR3 Her2 protein level, 18-24 h, measured here: SKBR3 viability, ATP luminescence, at 10 µM.
Test [2] has as its target Receptor tyrosine-protein kinase erbB-2 (Homo sapiens) (UniProt P04626). The description is as above. Conditions: 18-24 h, at 10 µM, stronger effect = lower value.
The nature of test [3]: reduced viability of SK-BR-3 breast cancer cells – cell-based, 24 h, human, pilot screen (AID 572;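 active means viability at or below 10% of carrier control in both of two separate runs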;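 further: compound exposure lasted between 18 and 24 h rather than exactly 24 h; 100% = carrier-treated control wells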). The following applies: SK-BR-3 viability, CellTiter-Glo luminescence, at 10 µM, stronger effect = lower value. A general note: ATP-based viability assays read luminescence as a measure of living cells.
Test [4] in a line: HUVEC growth inhibition – cell-based, human, primary screen (AID 575;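 active means viability at or below 30% in both replicate assays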;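 further: 100% = median of untreated cell wells with 0.1% DMSO on each plate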). Conditions: HUVEC proliferation, CellTiter-Glo luminescence, 72 h; at 10 µM; stronger effect = lower value. Summed up:
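material = primary HUVEC, no more than 12 passages | input = 1250 cells per well | controls = vehicle and MePR control wells | measured by = CTG luminescence | times = 72 h compound incubation | format = collagen-coated 384-well format | read-out = % viability vs DMSO wells | doses = single 10 µM dose, 0.1% DMSO, from 5x medium stock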

Test [5] can be described thus: H69AR cell proliferation blockers – human, duplicate replicates, primary screen (AID 580;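 active means viability at or under a set limit in both replicates, limit being median viability minus 3 SD, cut at about 48% in these data, passing the limit was not always enough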;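 further: 100% = mean luminescence of untreated wells and 0% = no signal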). The following applies: H69AR lung tumor cells viability, ATP luminescence, 72 h; at 10 µM; stronger effect = lower value.
Test [6] in a line: MRP1 drug-resistance reversers in H69AR cells – cell-based, doxorubicin co-treatment, pilot screen (AID 601;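 active means viability loss from added drug above about 55%, and viability with drug at most 40%, in both replicates, limit read from the data, passing the limit was not always enough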). The following applies: CellTiter-Glo, 72 h, at 10 µM; for differential viability (reversal): stronger effect = higher value.
A short description of test [7]: yeast transport mutant growth inhibition pilot in 384-well plates, post-Golgi transport modulator project (AID 636; in the data active means inhibition above about 31%). Conditions: absorbance 615 nm, about 18 h, stronger effect = higher value.
The nature of test [8]: growth suppression of yeast trafficking mutant, preliminary HTS, modulators of trafficking downstream of Golgi apparatus project, 1536-format plate, OD 615 nm (AID 637; in the data active means inhibition above about 30%). Conditions: yeast transport mutant growth, absorbance 615 nm, 18 h; stronger effect = higher value.
Where [9] appears, read: H69AR cells + 2 uM doxorubicin, measured here: viability with 2 uM doxorubicin, stronger effect = lower value.
[10] abbreviates: H69AR cells, compound alone cytotoxicity.

The structures appear in SMILES notation. The source made the active and inactive calls.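 How the source made its calls, unless noted: active means Her2 level under about 52% in both replicate screens, with viability over 70% of control (limit read from the data); inconclusive means Her2 under the limit in one screen only, or viability under 70%; inactive means Her2 level above the set limit.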

Usually viability stands for a read-out of living cells in per cent, often relative to untreated cells. One may read the inhibition as the drop in the measured response relative to a control, in per cent.

Sequence of Receptor tyrosine-protein kinase erbB-2 (Homo sapiens) (P04626 whole entry, looked up): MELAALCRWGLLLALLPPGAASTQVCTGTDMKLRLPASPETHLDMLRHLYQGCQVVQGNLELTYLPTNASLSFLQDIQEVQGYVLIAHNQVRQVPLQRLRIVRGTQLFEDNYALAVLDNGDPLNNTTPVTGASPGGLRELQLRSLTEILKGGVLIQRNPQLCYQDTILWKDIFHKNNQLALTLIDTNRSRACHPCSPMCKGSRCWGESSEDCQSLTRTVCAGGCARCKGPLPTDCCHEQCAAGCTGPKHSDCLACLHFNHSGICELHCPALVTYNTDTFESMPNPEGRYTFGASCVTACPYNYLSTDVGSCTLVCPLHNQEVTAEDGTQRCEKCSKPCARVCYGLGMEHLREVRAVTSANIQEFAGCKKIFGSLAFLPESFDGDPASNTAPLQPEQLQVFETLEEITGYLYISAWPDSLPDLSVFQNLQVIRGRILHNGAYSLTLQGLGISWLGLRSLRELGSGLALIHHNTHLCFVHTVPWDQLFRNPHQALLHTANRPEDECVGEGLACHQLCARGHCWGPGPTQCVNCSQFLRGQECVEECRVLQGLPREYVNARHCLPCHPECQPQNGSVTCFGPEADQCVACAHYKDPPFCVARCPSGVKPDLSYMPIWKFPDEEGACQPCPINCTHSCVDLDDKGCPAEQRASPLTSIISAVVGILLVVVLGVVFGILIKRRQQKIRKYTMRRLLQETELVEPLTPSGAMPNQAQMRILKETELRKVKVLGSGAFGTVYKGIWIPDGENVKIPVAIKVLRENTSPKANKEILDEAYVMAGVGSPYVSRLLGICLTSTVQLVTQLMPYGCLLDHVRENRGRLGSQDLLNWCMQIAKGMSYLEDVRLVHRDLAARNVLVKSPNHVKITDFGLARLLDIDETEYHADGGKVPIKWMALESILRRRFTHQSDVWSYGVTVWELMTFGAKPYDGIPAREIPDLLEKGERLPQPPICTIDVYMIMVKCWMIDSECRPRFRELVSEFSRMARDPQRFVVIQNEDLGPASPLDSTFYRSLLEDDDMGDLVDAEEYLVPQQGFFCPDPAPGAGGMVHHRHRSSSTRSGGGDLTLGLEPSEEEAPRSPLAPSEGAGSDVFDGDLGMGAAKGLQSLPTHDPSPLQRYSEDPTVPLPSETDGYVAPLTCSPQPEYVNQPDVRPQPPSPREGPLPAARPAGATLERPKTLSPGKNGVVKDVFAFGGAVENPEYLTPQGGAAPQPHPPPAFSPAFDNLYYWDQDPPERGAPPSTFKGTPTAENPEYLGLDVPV

Regarding `Cc1sc2nc(SCC(=O)N3CCN(CCO)CC3)n(-c3ccccc3)c(=O)c2c1C`, the viability was 118% in test [1]; 118% (inactive) in test [3]; 78.3% (inactive) in test [4]; 88.1% (inactive) in test [5]; 87.2% in test [6] (setting [9]); 88.1% in test [6] (setting [10]). The Her2 level in test [2] is 99% (inactive). Also, the differential viability (reversal) in test [6] (H69AR cells + 2 uM doxorubicin) is 0.935% (inactive). Moreover, the inhibition is 0.65% (inactive) in test [7] and -0.16% (inactive) in test [8].
Regarding `CN(C)CC(=O)N1c2ccccc2CCc2ccc(NC(=O)c3ccc(N)cc3)cc21`, the viability in test [1] is 103%; in test [3] it was 103% (inactive); in test [4] it was 82.1% (inactive); in test [5], 83.8% (inactive); in test [6] (setting [9]), 88.7%; in test [6] (setting [10]), 83.8%. In test [2], the Her2 level is 102% (inactive). The differential viability (reversal) in test [6] (H69AR cells + 2 uM doxorubicin) is -4.88% (inactive). Further, the results for the inhibition in test [7] and in test [8] were -5.79% (inactive) and 4.26% (inactive), respectively.
In the case of `COc1ccc(NC(=O)C23CCC(C)(C(=O)C2)C3(C)C)cc1` (stereo not given), the viability in test [1] is 92.5%; in test [3], 92.5% (inactive); in test [4], 105% (inactive); in test [5], 102% (inactive); in test [6] (setting [9]), 99.3%; in test [6] (setting [10]), 102%. Also, the Her2 level in test [2] is 102% (inactive). Further, the differential viability (reversal) in test [6] (H69AR cells + 2 uM doxorubicin) is 2.21% (inactive). Also, the inhibition was -1.07% (inactive) in test [7] and 0.48% (inactive) in test [8].
`CC(=O)NC1(C(F)(F)F)NC(=O)N(CC(C)C)C1=O` (stereo not given): the viability in test [1] was 103%; in test [3], 103% (inactive); in test [4], 91.1% (inactive); in test [5] it was 102% (inactive); in test [6] (setting [9]), 83.6%; in test [6] (setting [10]) it was 102%. The Her2 level in test [2] was 109% (inactive). In addition, the differential viability (reversal) in test [6] (H69AR cells + 2 uM doxorubicin) was 18.8% (inactive). Besides, the inhibition in test [7] was -2.3% (inactive); in test [8], -0.66% (inactive).
As to `CCn1ncc(C2=NOC(C(=O)NCc3ccc(Cl)cc3)C2)c1C` (stereo not given), the viability is 83.5% in test [1]; 83.5% (inactive) in test [3]; 38.7% (inactive) in test [4]; 24.4% (active) in test [5]; 54.2% in test [6] (setting [9]); 24.4% in test [6] (setting [10]). For the same compound, the Her2 level in test [2] is 69.5% (inactive). For the same compound, the differential viability (reversal) in test [6] (H69AR cells + 2 uM doxorubicin) was -29.8% (inactive). Also, the inhibition in test [7] was -2.89% (inactive); in test [8], -0.32% (inactive).
As to `COc1cccc(-n2c(C)nc3c(cnn3-c3ccc(Cl)cc3)c2=O)c1`, the viability in test [1] is 92.5%; in test [3], 92.5% (inactive); in test [4] it was 79.8% (inactive); in test [5], 76.3% (inactive); in test [6] (setting [9]), 78%; in test [6] (setting [10]), 76.3%. In addition, the Her2 level in test [2] is 86% (inactive). Also, the differential viability (reversal) in test [6] (H69AR cells + 2 uM doxorubicin) is -1.66% (inactive). In addition, the inhibition in test [7] is -4.47% (inactive); in test [8], 4.19% (inactive).
As to `Cc1ccccc1Cn1ccc(NC(=O)c2cnn3c(C(F)(F)F)cc(-c4ccco4)nc23)n1`, the viability in test [1] was 76.5%; in test [3], 76.5% (inactive); in test [4], 62.3% (inactive); in test [5] it was 60.4% (inactive); in test [6] (setting [9]), 35.3%; in test [6] (setting [10]), 60.4%. For the same compound, the Her2 level in test [2] was 81% (inactive). Also, in test [6] (H69AR cells + 2 uM doxorubicin), the differential viability (reversal) was 25.2% (inactive). The figures for the inhibition in test [7] and in test [8] were -4.13% (inactive) and 5.9% (inactive), respectively.
`COc1ccc(N2CCN(CCNS(=O)(=O)c3cccc4nsnc34)CC2)cc1`: the viability in test [1] is 98%; in test [3], 98% (inactive); in test [4], 102% (inactive); in test [5] it was 91.1% (inactive); in test [6] (setting [9]), 94.1%; in test [6] (setting [10]) it was 91.1%. Besides, in test [2], the Her2 level was 91% (inactive). For the same compound, in test [6] (H69AR cells + 2 uM doxorubicin), the differential viability (reversal) was -2.98% (inactive). The inhibition in test [7] was -5.2% (inactive); in test [8], 1.11% (inactive).
For `CC(=O)n1nc(-c2ccco2)nc1SCc1ccccc1`, the viability in test [1] was 77%; in test [3], 77% (inactive); in test [4], 97.2% (inactive); in test [5] it was 98.7% (inactive); in test [6] (setting [9]) it was 83.8%; in test [6] (setting [10]), 98.7%. Further, the Her2 level in test [2] was 103% (inactive). Moreover, the differential viability (reversal) in test [6] (H69AR cells + 2 uM doxorubicin) is 14.9% (inactive). Besides, the inhibition in test [7] is 1.54% (inactive); in test [8], 0% (inactive).
As to `Cc1ccc(-n2c(SCC3CCCCO3)nnc2-c2ccco2)cc1` (stereo not given), the viability was 89% in test [1]; 89% (inactive) in test [3]; 102% (inactive) in test [4]; 91.4% (inactive) in test [5]; 75.9% in test [6] (setting [9]); 91.4% in test [6] (setting [10]). Moreover, the Her2 level in test [2] was 83% (inactive). Further, in test [6] (H69AR cells + 2 uM doxorubicin), the differential viability (reversal) was 15.5% (inactive). Besides, the figures for the inhibition in test [7] and in test [8] were 0% (inactive) and -8.5% (inactive), respectively.
For the compound `Cc1onc(-c2ccccc2)c1C(=O)N1CCN(C(=O)c2ccco2)CC1`, the viability is 98% in test [1]; 98% (inactive) in test [3]; 101% (inactive) in test [4]; 88.4% (inactive) in test [5]; 90.5% in test [6] (setting [9]); 88.4% in test [6] (setting [10]). Also, the Her2 level in test [2] was 98.5% (inactive). In addition, the differential viability (reversal) in test [6] (H69AR cells + 2 uM doxorubicin) is -2.1% (inactive). The inhibition in test [7] is -6.67% (inactive); in test [8], 5.32% (inactive).
Turning to `COc1cc(C(Nc2ccc3c(c2)OCO3)C(=O)NC2CCCCC2)cc(OC)c1OC` (stereo not given), the viability in test [1] was 74.5%; in test [3] it was 74.5% (inactive); in test [4], 94.2% (inactive); in test [5], 93% (inactive); in test [6] (setting [9]), 99.4%; in test [6] (setting [10]) it was 93%. For the same compound, the Her2 level in test [2] was 75% (inactive). The differential viability (reversal) in test [6] (H69AR cells + 2 uM doxorubicin) was -6.39% (inactive). The inhibition was -4.32% (inactive) in test [7] and 7.94% (inactive) in test [8].
Regarding `COC(=O)Cn1c(C)nc2c(sc3nc(C)cc(C)c32)c1=O`, the viability in test [1] is 110%; in test [3], 110% (inactive); in test [4], 105% (inactive); in test [5], 97.6% (inactive); in test [6] (setting [9]), 90.1%; in test [6] (setting [10]), 97.6%. In test [2], the Her2 level is 113% (inactive). In addition, in test [6] (H69AR cells + 2 uM doxorubicin), the differential viability (reversal) is 7.48% (inactive). The inhibition is -4.61% (inactive) in test [7] and 2.79% (inactive) in test [8].
As to `CCn1c(CNc2ccc(C)cc2)nnc1SCC(=O)NCc1ccccc1`, the viability in test [1] is 89%; in test [3], 89% (inactive); in test [4] it was 91.1% (inactive); in test [5] it was 86.6% (inactive); in test [6] (setting [9]), 87.6%; in test [6] (setting [10]), 86.6%. Moreover, the Her2 level in test [2] was 100% (inactive). Further, the differential viability (reversal) in test [6] (H69AR cells + 2 uM doxorubicin) was -0.975% (inactive). The figures for the inhibition in test [7] and in test [8] were 0.13% (inactive) and 3.93% (inactive), respectively.
In the case of `Clc1ccc(OCCCn2cncn2)cc1Cl`, the viability is 104% in test [1]; 104% (inactive) in test [3]; 92.5% (inactive) in test [4]; 80.2% (inactive) in test [5]; 86.5% in test [6] (setting [9]); 80.2% in test [6] (setting [10]). In addition, in test [2], the Her2 level was 99% (inactive). Besides, in test [6] (H69AR cells + 2 uM doxorubicin), the differential viability (reversal) was -6.33% (inactive). Moreover, the figures for the inhibition in test [7] and in test [8] were 2.03% (inactive) and 16.4% (inactive), respectively.
